Measured values: ChEMBL document CHEMBL1926607 (J Med Chem, 2011)
Calls of active or inactive are those of the source. The rule behind the calls is not given here.

Key:
[1] = molecular target: T1, 5-hydroxytryptamine receptor 1A (Homo sapiens) (UniProt P08908); assay: Agonist activity at human 5HT1A receptor expressed in human HeLa cells assessed as inhibition of forskolin-stimulated cAMP production pretreated 20 mins before forskolin challenge measured after 2 hrs by RIA relative to control; format: functional, cell-based
T1 sequence (whole entry): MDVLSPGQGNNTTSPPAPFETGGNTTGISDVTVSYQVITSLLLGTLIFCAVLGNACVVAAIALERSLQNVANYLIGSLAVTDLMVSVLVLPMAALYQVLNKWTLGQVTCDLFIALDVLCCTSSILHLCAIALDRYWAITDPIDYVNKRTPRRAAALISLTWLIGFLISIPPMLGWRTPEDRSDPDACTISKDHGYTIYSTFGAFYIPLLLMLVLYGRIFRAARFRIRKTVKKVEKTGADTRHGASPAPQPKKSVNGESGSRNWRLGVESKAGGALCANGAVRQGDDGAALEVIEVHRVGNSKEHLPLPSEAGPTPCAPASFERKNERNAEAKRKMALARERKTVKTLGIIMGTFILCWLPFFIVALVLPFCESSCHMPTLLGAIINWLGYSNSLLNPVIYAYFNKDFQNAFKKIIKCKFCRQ

[2] = molecular target: T2, 5-hydroxytryptamine receptor 1A (Homo sapiens, UniProt P08908); assay: Agonist activity at human 5HT1A receptor expressed in human HeLa cells assessed as inhibition of forskolin-stimulated cAMP production […] measured after 2 hrs by RIA; format: functional, cell-based
T2 sequence (P08908 whole entry): T1 sequence (whole entry)
Method in brief: (§1)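 HeLa cells stably expressing the h5-HT1AR, grown in DMEM with 2 mM glutamine, 1 mM pyruvate and 10% heat-inactivated FCS, and used after 2–3 days at about 7.5 × 10^4 cells/well. After a PBS wash, cells were incubated 10 min in PBS with 0.5 mM isobutylmethylxanthine and 10 μM forskolin, with or without compound. The reaction was stopped with ice-cold ethanol, extracted 2 h and lyophilized; cAMP was measured by RIA.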

[3] = molecular target: 5-hydroxytryptamine receptor 2A (Rattus norvegicus, UniProt P14842); assay: Displacement of [3H]ketanserin from 5HT2A receptor in Sprague-Dawley albinus rat frontal cortex membranes after 15 mins; format: cell membranes, Membrane
Chain of 5-hydroxytryptamine receptor 2A (P14842 whole entry): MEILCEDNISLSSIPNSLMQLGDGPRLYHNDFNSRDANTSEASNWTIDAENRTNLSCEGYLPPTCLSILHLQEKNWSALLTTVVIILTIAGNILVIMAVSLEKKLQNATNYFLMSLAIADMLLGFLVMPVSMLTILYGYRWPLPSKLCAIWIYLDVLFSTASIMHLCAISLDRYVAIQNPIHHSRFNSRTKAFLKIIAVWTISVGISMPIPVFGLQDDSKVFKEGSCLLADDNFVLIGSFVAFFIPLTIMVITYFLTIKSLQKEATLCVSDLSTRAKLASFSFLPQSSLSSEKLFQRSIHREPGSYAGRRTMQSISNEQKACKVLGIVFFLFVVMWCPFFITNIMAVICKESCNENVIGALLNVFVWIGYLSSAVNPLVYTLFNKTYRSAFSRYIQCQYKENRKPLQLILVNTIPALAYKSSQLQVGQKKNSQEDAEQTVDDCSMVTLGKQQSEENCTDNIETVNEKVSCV
Method in brief: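 Rat frontal cortex membranes (male Sprague–Dawley, 180–200 g). Nonspecific binding was set with 1 μM cinanserin.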

[4] = molecular target: T3, 5-hydroxytryptamine receptor 1A (Rattus norvegicus, UniProt P19327); assay: Displacement of [3H]-8-OH-DPAT from 5-HT1A receptor in Sprague-Dawley albinus rat cerebral cortex membranes after 15 mins; format: cell membranes, Membrane
T3 sequence (P19327 whole entry): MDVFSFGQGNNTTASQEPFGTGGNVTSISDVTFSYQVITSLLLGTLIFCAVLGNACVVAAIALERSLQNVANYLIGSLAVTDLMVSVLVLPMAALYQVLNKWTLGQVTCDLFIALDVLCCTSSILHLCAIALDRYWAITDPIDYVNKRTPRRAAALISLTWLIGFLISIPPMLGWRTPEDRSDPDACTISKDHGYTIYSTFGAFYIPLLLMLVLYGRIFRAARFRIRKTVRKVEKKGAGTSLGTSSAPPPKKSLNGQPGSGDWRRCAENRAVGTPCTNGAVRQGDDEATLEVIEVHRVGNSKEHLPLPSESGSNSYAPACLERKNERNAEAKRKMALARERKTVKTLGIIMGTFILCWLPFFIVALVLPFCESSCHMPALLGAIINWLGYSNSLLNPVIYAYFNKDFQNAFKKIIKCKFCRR

[5] = molecular target: T1, 5-hydroxytryptamine receptor 1A (Homo sapiens); assay: Partial agonist activity at human 5HT1A receptor expressed in human HeLa cells assessed as inhibition of forskolin-stimulated cAMP production pretreated 20 mins before forskolin challenge measured after 2 hrs by RIA; format: functional, cell-based; method in brief: as §1
[6] = molecular target: 5-hydroxytryptamine receptor 7 (Rattus norvegicus, UniProt P32305); assay: Displacement of [3H]-5-CT from 5HT7 receptor in Sprague-Dawley albinus rat hyphalamic membranes after 120 mins; format: cell membranes, Membrane
Chain of 5-hydroxytryptamine receptor 7 (P32305 whole entry): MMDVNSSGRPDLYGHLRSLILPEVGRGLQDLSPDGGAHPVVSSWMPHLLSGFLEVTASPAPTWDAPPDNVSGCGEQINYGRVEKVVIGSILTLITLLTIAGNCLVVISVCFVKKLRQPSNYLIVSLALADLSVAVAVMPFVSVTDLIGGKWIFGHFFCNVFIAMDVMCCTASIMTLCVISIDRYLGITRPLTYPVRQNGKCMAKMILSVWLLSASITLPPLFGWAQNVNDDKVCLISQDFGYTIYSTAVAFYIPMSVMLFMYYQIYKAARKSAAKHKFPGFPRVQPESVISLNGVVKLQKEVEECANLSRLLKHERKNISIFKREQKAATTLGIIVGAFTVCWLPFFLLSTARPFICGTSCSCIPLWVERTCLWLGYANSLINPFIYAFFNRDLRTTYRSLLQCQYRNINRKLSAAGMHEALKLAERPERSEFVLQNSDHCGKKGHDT

D(2) dopamine receptor = D(2) dopamine receptor (Rattus norvegicus, UniProt P61169); assay: Displacement of [3H]spiperone from dopamine D2 receptor in Sprague-Dawley albinus rat striatal membranes after 15 mins; format: cell membranes, Membrane
Chain of D(2) dopamine receptor (P61169 whole entry): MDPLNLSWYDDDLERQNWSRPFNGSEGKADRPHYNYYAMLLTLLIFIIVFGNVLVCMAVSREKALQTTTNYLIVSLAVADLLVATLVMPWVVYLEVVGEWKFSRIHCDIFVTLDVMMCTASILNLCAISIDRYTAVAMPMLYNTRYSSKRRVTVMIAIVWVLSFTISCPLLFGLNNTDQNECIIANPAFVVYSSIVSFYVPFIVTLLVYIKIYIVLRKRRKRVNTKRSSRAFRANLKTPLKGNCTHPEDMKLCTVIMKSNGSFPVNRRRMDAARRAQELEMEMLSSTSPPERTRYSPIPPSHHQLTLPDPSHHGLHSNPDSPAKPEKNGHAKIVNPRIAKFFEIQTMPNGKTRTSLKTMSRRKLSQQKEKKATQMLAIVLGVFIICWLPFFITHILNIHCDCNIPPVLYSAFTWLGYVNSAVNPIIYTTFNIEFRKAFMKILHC

[7] = molecular target: T4, 5-hydroxytryptamine receptor 3A (Rattus norvegicus, UniProt P35563); assay: Displacement of [3H]-LY278584 from 5HT3 receptor in Sprague-Dawley albinus rat cerebral cortex membranes after 30 mins; format: cell membranes, Membrane
T4 sequence (P35563 whole entry): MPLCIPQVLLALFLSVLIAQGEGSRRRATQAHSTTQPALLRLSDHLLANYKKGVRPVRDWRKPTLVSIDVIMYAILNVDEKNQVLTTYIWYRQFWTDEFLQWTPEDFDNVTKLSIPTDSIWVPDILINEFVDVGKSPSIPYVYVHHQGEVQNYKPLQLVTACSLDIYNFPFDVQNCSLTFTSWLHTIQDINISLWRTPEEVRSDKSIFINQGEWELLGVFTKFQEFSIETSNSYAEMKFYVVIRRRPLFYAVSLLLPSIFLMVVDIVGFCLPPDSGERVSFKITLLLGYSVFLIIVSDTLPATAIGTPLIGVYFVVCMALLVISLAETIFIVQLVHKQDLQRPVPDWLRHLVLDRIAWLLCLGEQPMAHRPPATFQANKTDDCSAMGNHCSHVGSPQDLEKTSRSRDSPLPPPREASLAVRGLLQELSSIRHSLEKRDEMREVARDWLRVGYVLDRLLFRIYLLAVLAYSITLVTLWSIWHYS

[8] = molecular target: T5, Adrenergic receptor alpha-1 (Rattus norvegicus, UniProt P15823+P23944+P43140); assay: Displacement of [3H]prazosin from alpha1 adrenoceptor in Sprague-Dawley albinus rat cerebral cortex membranes after 30 mins; format: cell membranes, Membrane
T5 sequence (P15823 whole entry): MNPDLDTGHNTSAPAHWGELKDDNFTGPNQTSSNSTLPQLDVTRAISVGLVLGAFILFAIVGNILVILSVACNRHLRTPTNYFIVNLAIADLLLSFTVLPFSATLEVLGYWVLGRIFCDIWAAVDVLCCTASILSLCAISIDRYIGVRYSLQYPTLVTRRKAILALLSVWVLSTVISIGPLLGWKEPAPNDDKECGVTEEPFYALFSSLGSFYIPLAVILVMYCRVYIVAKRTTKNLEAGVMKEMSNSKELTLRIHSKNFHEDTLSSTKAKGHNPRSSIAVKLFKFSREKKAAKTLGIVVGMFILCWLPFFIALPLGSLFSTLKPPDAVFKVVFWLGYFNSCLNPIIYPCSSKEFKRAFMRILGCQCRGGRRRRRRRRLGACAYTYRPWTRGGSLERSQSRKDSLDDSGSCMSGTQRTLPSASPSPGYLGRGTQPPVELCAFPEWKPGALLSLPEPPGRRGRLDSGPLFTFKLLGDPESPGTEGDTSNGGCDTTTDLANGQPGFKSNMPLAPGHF
T5 sequence (P23944 whole entry): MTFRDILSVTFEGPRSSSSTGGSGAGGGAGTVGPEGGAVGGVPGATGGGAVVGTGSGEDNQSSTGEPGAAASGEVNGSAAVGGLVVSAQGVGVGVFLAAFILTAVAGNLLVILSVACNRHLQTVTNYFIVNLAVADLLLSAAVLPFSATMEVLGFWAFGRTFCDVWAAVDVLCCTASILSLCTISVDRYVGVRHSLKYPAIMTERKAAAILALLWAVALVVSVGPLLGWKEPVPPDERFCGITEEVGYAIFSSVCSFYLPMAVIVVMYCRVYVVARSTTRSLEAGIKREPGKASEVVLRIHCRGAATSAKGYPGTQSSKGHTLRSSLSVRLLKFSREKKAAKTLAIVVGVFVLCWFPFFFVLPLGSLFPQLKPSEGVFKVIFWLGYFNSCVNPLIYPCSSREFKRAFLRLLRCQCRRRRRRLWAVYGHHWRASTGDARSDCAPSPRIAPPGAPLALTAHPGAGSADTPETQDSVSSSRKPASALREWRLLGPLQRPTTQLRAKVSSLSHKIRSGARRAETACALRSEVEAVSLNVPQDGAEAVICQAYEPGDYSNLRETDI
T5 sequence (P43140 whole entry): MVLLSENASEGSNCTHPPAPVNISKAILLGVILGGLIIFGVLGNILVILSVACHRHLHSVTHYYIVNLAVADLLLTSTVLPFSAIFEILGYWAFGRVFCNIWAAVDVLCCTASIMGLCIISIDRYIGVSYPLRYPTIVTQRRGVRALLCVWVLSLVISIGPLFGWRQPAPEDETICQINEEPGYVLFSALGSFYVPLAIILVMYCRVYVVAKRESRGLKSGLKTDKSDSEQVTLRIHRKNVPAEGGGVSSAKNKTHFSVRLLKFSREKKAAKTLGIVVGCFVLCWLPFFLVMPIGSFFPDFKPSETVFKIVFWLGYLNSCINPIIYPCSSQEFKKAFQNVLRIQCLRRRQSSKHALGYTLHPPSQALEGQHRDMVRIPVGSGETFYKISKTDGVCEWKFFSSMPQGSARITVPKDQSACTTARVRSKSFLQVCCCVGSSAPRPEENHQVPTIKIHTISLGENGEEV
Method in brief: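 Rat cerebral cortex membranes (about 250 μg protein; male Sprague–Dawley, 180–200 g) in 50 mM Tris-HCl with 10 mM MgCl2, pH 7.4. Incubation was 30 min at 25 °C with 0.2 nM [3H]prazosin and six competitor concentrations. Nonspecific binding was set with 10 μM phentolamine.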

[9] = molecular target: 5-hydroxytryptamine receptor 4 (Rattus norvegicus, UniProt Q62758); assay: Displacement of [3H]GR113808 from 5HT4 receptor in Sprague-Dawley albinus rat striatal membranes after 30 mins by scintillation counting; format: cell membranes, Membrane
Chain of 5-hydroxytryptamine receptor 4 (Q62758 whole entry): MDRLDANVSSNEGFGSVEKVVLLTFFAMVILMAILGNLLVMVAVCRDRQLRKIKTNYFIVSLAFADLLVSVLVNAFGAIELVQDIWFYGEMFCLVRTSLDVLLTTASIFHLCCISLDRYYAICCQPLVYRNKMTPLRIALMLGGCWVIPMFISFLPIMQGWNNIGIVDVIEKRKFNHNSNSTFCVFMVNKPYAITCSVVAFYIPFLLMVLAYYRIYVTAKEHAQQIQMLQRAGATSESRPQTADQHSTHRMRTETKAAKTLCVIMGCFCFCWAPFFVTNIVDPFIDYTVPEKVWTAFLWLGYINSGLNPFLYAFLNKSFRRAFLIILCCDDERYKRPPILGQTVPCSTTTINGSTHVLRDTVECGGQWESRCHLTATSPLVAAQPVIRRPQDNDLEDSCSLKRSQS

| Structure (SMILES) | Ki [3] [nM] | Ki [4] [nM] | further results |
| --- | --- | --- | --- |
| O=C1C2CCCN2C(=O)N1CC#CCNCC1CCc2ccccc2O1 (configuration not stated) | – | > 1000 | – |
| O=C1C2CCCN2C(=O)N1CCCCNCCc1ccccn1 (configuration not stated) | – | > 1000 | – |
| O=C1C2CCCN2C(=O)N1CCCCNCc1ccccc1 (configuration not stated) | – | > 1000 | – |
| O=C1C2CCCN2C(=O)N1CCCCNCc1ccccn1 (configuration not stated) | – | > 1000 | – |
| Cl.O=C1C2CCCN2C(=O)N1CCCCNCCc1cccc2ccccc12 (configuration not stated) | > 1000 | – | Ki [6]: > 1000 nM; Ki (D(2) dopamine receptor): > 1000 nM; Ki [7]: > 1000 nM; Ki [8]: > 1000 nM; Ki [9]: > 1000 nM |
| O=C1C2CCCN2C(=O)N1CCCCNCc1ccc2ccccc2n1 (configuration not stated) | > 1000 | 8.3 | Emax [1]: 75.8%; Activity [5]: Active |
| O=C1C2CCCN2C(=O)N1CCCCNCCc1cccs1 (configuration not stated) | – | > 1000 | – |

More lines, main results first:

| Ki [3] [nM] | Ki [4] [nM] | Structure (SMILES) | further results |
| --- | --- | --- | --- |
| > 1000 | – | O=C1CSC(=O)N1CCCCCNCC1CCc2ccccc2O1 (configuration not stated) | Emax [1]: 94.8%; EC50 [2]: 34.2 nM |
| > 1000 | 49 | O=C1C2CCCN2C(=O)N1CCCCNCc1ccc2ccccc2c1 (configuration not stated) | – |
| > 1000 | 15.1 | O=C1CSC(=O)N1CCCCNCC1CCc2ccccc2O1 (configuration not stated) | Emax [1]: 89.6% |
| – | 114 | O=C1C2CCCN2C(=O)N1C/C=C\CNCC1CCc2ccccc2O1 (configuration not stated) | – |
| > 1000 | 2.4 | O=C1C2CCCCN2C(=O)N1CCCCNCC1CCc2ccccc2O1 (configuration not stated) | Emax [1]: 77.9%; Activity [5]: Active |
| > 1000 | – | O=C1C2CCCN2C(=O)N1Cc1cccc(CNCC2CCc3ccccc3O2)c1 (configuration not stated) | – |
| – | > 1000 | O=C1C2CCCN2C(=O)N1CCCCNCc1cccc2ccccc12 (configuration not stated) | – |
| > 1000 | 28 | O=C1C2CCCN2C(=O)N1Cc1ccc(CNCC2CCc3ccccc3O2)cc1 (configuration not stated) | – |
